Tests used:
L1210 [1] = assay: The ratio of IC50 of the inhibitor (assayed in L1210 cells) in presence and absence of thymidine; format: functional, Mus musculus
Summary of the method: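 Murine L1210 leukemia cells grown in RPMI-1640 with 5% fetal calf serum and 0.5% DMSO, seeded at 1000 cells/well, over nine 2-fold serial dilutions of compound, with or without 10 μM thymidine replenished daily over 3 days.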

Thymidylate synthase [2] = biological target: T1, Thymidylate synthase (Homo sapiens, UniProt P04818); assay: (§1) Inhibition of human Thymidylate synthase
CCRF-CEM = assay: Inhibition of human lymphoblastic leukemia (CCRF-CEM) cell growth measured using a modification of the MTT36 colorimetric assay of Mosmann; format: functional, cell-based
GC3/MTK- = assay: Inhibition of cellular growth in human adenocarcinoma cell line (GC3/M TK) deficient in thymidine kinase; format: functional, cell-based
Thymidylate synthase [3] = biological target: T1, Thymidylate synthase; assay: as §1; remark: listed apart in the source
L1210 [4] = assay: Inhibition of mouse L1210 (murine leukemia) cell growth measured using a modification of the MTT36 colorimetric assay of Mosmann; format: functional, cell-based
Thymidylate synthase [5] = biological target: T2, Thymidylate synthase (Escherichia coli, UniProt C3SWJ7); assay: (§2) Inhibition of purified Escherichia coli Thymidylate synthase
Thymidylate synthase [6] = biological target: T2, Thymidylate synthase; assay: as §2; remark: listed apart in the source
[7] = Partition coefficient (logP); format: physicochemical; settings: octanol/water
Thymidylate synthase [8] = biological target: T1, Thymidylate synthase; assay: Compound was tested for TS activity against human Thymidylate synthase by tight binding kinetics

T2 sequence (C3SWJ7 whole entry): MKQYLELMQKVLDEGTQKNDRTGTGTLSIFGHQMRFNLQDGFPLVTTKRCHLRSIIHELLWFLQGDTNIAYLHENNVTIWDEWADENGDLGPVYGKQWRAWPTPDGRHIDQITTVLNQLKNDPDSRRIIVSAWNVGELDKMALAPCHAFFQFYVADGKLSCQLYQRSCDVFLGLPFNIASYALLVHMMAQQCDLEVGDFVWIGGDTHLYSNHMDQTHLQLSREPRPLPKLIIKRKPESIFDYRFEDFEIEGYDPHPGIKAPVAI
T1 sequence (P04818 whole entry): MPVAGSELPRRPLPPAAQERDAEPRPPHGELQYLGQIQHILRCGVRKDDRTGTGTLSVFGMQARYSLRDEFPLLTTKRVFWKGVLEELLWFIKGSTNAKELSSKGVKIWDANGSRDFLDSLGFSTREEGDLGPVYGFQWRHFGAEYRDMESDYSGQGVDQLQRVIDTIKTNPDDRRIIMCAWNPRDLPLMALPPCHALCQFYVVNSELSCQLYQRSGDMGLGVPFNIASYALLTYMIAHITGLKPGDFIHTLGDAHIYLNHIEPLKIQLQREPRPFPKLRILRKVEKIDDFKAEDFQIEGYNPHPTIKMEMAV

Ki (Thymidylate synthase [2]) [nM] | IC50 (CCRF-CEM) [µM] | Ki (Thymidylate synthase [3]) [nM] | IC50 (L1210 [4]) [nM] | Ki (Thymidylate synthase [5]) [nM] | Ki (Thymidylate synthase [6]) [nM] | logP [7] | SMILES | Thymidine shift (L1210 [1]) | IC50 (GC3/MTK-) [µM] | Ki (Thymidylate synthase [8]) [nM]
20 | 2.1 | 18 | 1300 |  |  |  | Nc1nc(O)c2c(Sc3ccncc3)c(Cl)ccc2n1 | ~14 | 2.05 | 
56 | 2.9 | 78 | 3000 | 730 | 490 | 3.29 | Cc1nc(O)c2c(Sc3ccc([N+](=O)[O-])cc3)c(C)ccc2n1 | 3.3 | > 4 | 
960 | > 26.9 |  |  | 30000 | 10000 |  | Cc1nc(O)c2c(Sc3ccncc3)cccc2n1 |  | > 26.9 | 
37 |  | 46 |  | 710 | 280 |  | COc1cc(Sc2c(C)ccc3nc(C)nc(O)c23)ccn1 |  | > 5 | 
> 10000 | > 4.2 |  | > 4200 |  | > 10000 |  | Cc1nc(O)c2c(Sc3ccccc3)cccc2n1 |  |  | 
141 | > 50 | 65 | 50000 |  |  |  | Cc1nc(O)c2c(Sc3ccc(C(=O)O)cc3)c(C)ccc2n1 | >5 | > 50 | 
> 100000 | > 50 |  | > 50000 |  | > 100000 |  | Cc1nc(O)c2c(Oc3ccccc3)cccc2n1 |  |  | 
 | 0.99 |  | 1050 |  |  |  | Cc1nc(O)c2c(Sc3ccc(C(=O)N[C@H](CCC(=O)O)C(=O)O)cc3)c(C)ccc2n1 | >22 | 4.1 | 1.31
80 | 10.5 | 58 | 4050 |  |  |  | Cc1nc(O)c2c(Sc3ccnc(N(C)C)c3)c(C)ccc2n1 | 4.25 | 18 | 
39 | 4.2 | 66 | 4200 | 530 | 240 |  | Cc1cc(Sc2c(C)ccc3nc(C)nc(O)c23)ccn1 |  | 5 | 
93 | 5.2 | 58 | 3500 | 820 | 500 | 2.16 | Cc1nc(O)c2c(Sc3ccncc3)c(C)ccc2n1 | >14 | 6 | 
32 | 4.9 | 50 | 1800 |  |  |  | Cc1ccc2nc(N)nc(O)c2c1Sc1ccnc(N(C)C)c1 | >20 | 5.2 | 
120000 | > 50 | 190000 | > 50000 | > 80000 | > 80000 |  | Cc1nc(O)c2c(Sc3ccccn3)cccc2n1 | 1 | > 50 | 
200 | > 10 | 590 | > 10000 |  |  |  | CCc1ccc2nc(C)nc(O)c2c1Sc1ccncc1 | ~10 | > 10 | 
28 | > 2 | 24 | 1800 |  |  |  | Cc1ccc2nc(N)nc(O)c2c1Sc1ccnc(C(F)(F)F)c1 | >5 | > 2 | 
 | 0.81 |  | 1000 | 140 | 49 |  | Cc1ccc2nc(N)[nH]c(=O)c2c1Sc1ccncc1 [NOLATREXED] |  | 1 | 

SMILES | Ki (Thymidylate synthase [2]) [nM] | IC50 (CCRF-CEM) [µM] | Ki (Thymidylate synthase [3]) [nM] | IC50 (L1210 [4]) [nM] | Ki (Thymidylate synthase [5]) [nM] | Ki (Thymidylate synthase [6]) [nM] | logP [7] | Thymidine shift (L1210 [1]) | IC50 (GC3/MTK-) [µM] | Ki (Thymidylate synthase [8]) [nM]
Cc1nc(O)c2c(Sc3cccnc3)c(C)ccc2n1 | 310 | > 2.5 | 1100 | > 2500 | 9300 | 1700 |  |  | > 2.5 | 
Cc1nc(O)c2c(Sc3ccnc(C(F)(F)F)c3)c(C)ccc2n1 | 70 |  |  |  | 540 | 230 |  |  |  | 
COc1ccc2nc(C)nc(O)c2c1Sc1ccncc1 |  | 26 |  | 21000 | 3900 | 1500 |  |  | 32 | 
Cc1nc(O)c2c(Sc3ccncc3)c(O)ccc2n1 | 8800 | > 50 |  | > 50000 | 190000 | 51000 |  | 1 | > 50 | 
Cc1nc(O)c2c(Sc3ccnnc3)c(C)ccc2n1 | 87 |  |  |  | 1100 | 600 |  |  | > 12.5 | 
Cc1ccc2nc(N)nc(O)c2c1Sc1ccc(C(=O)N[C@H](CCC(=O)O)C(=O)O)cc1 |  | 0.52 |  | 2500 |  |  |  | ~8 | 1.7 | 0.124
Cc1ccc2nc(N)nc(O)c2c1Sc1ccnnc1 | 13 | 0.88 |  | 1600 |  |  |  | 17.6 | 1.5 | 
Cc1nc2ccc(C)c(Sc3ccc(S(=O)(=O)c4ccccc4)cc3)c2c(=O)[nH]1 |  | 2.1 |  | 1800 |  |  | 4.67 |  | 4.5 | 

Source: ChEMBL document CHEMBL1126619, “Design of thymidylate synthase inhibitors using protein crystal structures: the synthesis and biological evaluation of a novel class of 5-substituted quinazolinones” (J Med Chem, 1993)
